Source: ChEMBL document CHEMBL1134538, “Peptide folding induces high and selective affinity of a linear and small beta-peptide to the human somatostatin receptor 4” (J Med Chem, 2001)
Positions of bridges follow the written chain, without caps; N, C: chain ends. Non-standard residues stand in square brackets, D forms with d. Residues, ends and D or L forms follow the SMILES beside them. *: point of attachment. Threoninol(2S,3R) = C[C@@H](O)[C@H](CO)N*

Assays:
Assay type in all cases: cell-based
[1] = biological target: Somatostatin receptor type 1 (Homo sapiens) (UniProt P30872); assay: Binding assay at human somatostatin receptor 1 (hsst1) expressed in CCL-39 cells using LTT-CST-14-(Tyr10) as radioligand.
Procedure, shortened: (§1)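 Chinese hamster lung fibroblast CCL39 cells stably expressing each hsst receptor; crude membrane homogenates in 10 mM HEPES pH 7.5, 0.5% BSA, 5 mM MgCl2, 5 mg/mL bacitracin. Competition against 25-50 pM [125I][Tyr10]CST14; 1 µM SRIF14 defines nonspecific binding. Vacuum filtration, bound radioactivity counted. Triplicate curves fitted by nonlinear regression; pKD reported.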

[2] = biological target: Somatostatin receptor type 3 (Homo sapiens) (UniProt P32745); assay: Binding assay at human somatostatin receptor 3 (hsst3) expressed in CCL-39 cells using LTT-CST-14-(Tyr10) as radioligand.; procedure, shortened: as §1
[3] = biological target: Somatostatin receptor type 4 (Homo sapiens) (UniProt P31391); assay: Binding assay at human somatostatin receptor 4 (hsst4) expressed in CCL-39 cells using LTT-CST-14-(Tyr10) as radioligand.
Procedure, shortened: (§2)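 Chinese hamster lung fibroblast CCL39 cells stably expressing each hsst receptor; crude membrane homogenates in 10 mM HEPES pH 7.5, 0.5% BSA, 5 mM MgCl2, 5 mg/mL bacitracin. Vacuum filtration, bound radioactivity counted. Triplicate curves fitted by nonlinear regression; pKD reported.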

[4] = biological target: Somatostatin receptor type 2 (Homo sapiens) (UniProt P30874); assay: Binding assay at human somatostatin receptor 2 (hsst2) expressed in CCL-39 cells using LTT-CST-14-(Tyr10) as radioligand.; procedure, shortened: as §2
[5] = biological target: Somatostatin receptor type 5 (Homo sapiens) (UniProt P35346); assay: Binding assay at human somatostatin receptor 5 (hsst5) expressed in CCL-39 cells using LTT-CST-14-(Tyr10) as radioligand.; procedure, shortened: as §2
Chain of Somatostatin receptor type 5 (Homo sapiens) (P35346 whole entry): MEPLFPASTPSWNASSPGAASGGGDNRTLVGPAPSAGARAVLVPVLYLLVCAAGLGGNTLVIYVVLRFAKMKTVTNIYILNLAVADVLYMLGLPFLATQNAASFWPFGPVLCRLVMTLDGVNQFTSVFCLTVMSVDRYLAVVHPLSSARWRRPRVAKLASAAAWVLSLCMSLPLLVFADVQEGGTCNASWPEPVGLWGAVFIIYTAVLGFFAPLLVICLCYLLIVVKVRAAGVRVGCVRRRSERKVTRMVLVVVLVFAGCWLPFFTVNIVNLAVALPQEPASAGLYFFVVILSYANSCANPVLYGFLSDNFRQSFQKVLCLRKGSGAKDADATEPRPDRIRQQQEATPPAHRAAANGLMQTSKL

Chain of Somatostatin receptor type 3 (Homo sapiens) (P32745 whole entry): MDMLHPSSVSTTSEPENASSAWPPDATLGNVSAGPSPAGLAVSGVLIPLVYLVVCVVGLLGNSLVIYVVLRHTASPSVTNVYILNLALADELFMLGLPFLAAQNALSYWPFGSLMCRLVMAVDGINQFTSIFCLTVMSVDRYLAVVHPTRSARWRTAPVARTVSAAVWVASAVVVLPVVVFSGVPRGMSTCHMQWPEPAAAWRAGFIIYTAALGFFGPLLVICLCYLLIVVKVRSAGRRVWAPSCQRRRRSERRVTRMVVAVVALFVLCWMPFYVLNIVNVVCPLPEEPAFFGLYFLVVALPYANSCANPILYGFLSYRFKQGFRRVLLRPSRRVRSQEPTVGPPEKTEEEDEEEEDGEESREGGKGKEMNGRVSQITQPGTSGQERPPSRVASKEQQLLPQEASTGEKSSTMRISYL
Chain of Somatostatin receptor type 1 (Homo sapiens) (P30872 whole entry): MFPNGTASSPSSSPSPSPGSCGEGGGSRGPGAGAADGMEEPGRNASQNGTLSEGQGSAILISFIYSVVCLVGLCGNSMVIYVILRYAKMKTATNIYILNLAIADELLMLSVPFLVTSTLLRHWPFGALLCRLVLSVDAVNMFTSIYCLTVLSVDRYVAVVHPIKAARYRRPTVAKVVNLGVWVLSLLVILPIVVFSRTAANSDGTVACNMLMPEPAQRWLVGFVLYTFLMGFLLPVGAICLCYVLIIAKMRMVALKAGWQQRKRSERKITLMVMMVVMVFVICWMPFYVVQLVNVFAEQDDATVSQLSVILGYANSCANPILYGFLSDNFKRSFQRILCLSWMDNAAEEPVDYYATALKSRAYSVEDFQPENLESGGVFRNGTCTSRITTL
Chain of Somatostatin receptor type 4 (Homo sapiens) (P31391 whole entry): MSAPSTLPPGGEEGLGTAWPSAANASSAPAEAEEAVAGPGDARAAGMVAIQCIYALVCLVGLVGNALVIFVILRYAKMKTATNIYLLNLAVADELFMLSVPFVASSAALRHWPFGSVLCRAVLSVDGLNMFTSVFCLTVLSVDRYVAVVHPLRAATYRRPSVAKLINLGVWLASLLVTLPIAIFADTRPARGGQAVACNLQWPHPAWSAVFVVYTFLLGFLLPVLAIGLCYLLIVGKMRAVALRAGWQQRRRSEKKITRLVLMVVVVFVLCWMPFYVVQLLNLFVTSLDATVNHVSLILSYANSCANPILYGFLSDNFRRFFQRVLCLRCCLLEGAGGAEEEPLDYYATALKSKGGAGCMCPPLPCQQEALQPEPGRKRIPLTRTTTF
Chain of Somatostatin receptor type 2 (Homo sapiens) (P30874 whole entry): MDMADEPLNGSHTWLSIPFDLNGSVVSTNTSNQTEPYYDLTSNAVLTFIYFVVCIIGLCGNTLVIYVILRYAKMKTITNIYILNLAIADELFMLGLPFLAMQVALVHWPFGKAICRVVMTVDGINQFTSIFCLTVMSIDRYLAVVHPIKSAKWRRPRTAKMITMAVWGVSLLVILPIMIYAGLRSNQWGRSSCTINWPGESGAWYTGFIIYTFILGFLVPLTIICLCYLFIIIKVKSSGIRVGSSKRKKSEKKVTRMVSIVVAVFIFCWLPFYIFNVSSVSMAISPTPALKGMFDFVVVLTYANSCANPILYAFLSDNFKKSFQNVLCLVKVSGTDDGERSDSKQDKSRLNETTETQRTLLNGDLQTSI

## CC(=O)N[C@H](CC(=O)NC[C@H](CCCCN)C(=O)N[C@H](CC(=O)N[C@H](CC(N)=O)Cc1ccccc1)Cc1c[nH]c2ccccc12)[C@@H](C)O
[1]
  pKD: 4.88
[2]
  pKD: < 5
[3]
  pKD: 7.08
[4]
  pKD: < 5
[5]
  pKD: < 5

## C[C@@H](O)[C@H](CO)NC(=O)[C@@H]1CSSC[C@H](NC(=O)[C@H](N)Cc2ccccc2)C(=O)N[C@@H](Cc2ccccc2)C(=O)N[C@H](Cc2c[nH]c3ccccc23)C(=O)N[C@@H](CCCCN)C(=O)N[C@@H]([C@@H](C)O)C(=O)N1 (H-[dF]CF[dW]KTC-{Threoninol(2S,3R)}; disulfide 2-7)
[2]
  pKD: 8.6

## CC(=O)N[C@H](CC(=O)N[C@@H](CCCCN)CC(=O)N[C@H](CC(=O)N[C@H](CC(N)=O)Cc1ccccc1)Cc1c[nH]c2ccccc12)[C@@H](C)O
[1]
  pKD: < 4
[2]
  pKD: < 5
[3]
  pKD: < 4
[4]
  pKD: < 4
[5]
  pKD: < 4

## CC(=O)N[C@H](C(=O)N[C@@H](CCCCN)C(=O)N[C@@H](Cc1c[nH]c2ccccc12)C(=O)N[C@@H](Cc1ccccc1)C(N)=O)[C@@H](C)O (Ac-TKWF-NH2)
[1]
  pKD: < 4
[2]
  pKD: < 5
[3]
  pKD: < 5
[4]
  pKD: < 4
[5]
  pKD: < 4
